Reference: PMC10150624 (Journal of Enzyme Inhibition and Medicinal Chemistry, 2023)

Key:
[1] = system: A549 cells; experiment: AO/EB fluorescent staining, morphology of apoptotic cells; format: cell-based; details: A549 cells, 1, 5 or 10 μM, 48 h
Summary of the method: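 A549 cells seeded in 6-well plates at 3.6 × 10^5/mL and grown 24 h, then exposed to test compound for a further 48 h; untreated A549 cells served as control. Cells were stained for a few min with AO/EB dual fluorescent solution, then viewed and photographed by forward fluorescence microscopy for apoptotic morphology.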

[2] = system: A549 cells; experiment: Wound healing; format: cell-based; details: 5 or 10 μM, 0, 24 and 48 h
Summary of the method: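 Wound-healing format with A549 cells at 3.6 × 10^5/well, exposed to test compound and imaged at 0, 24 and 48 h. Cell migration into the wound was assessed by microscopy and photography.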

[3] = system: H1975 cells; experiment: Cell cycle progression by flow cytometry; format: cell-based; details: 24 h
Summary of the method: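 H1975 cells seeded at 3 × 10^5/well and cultured 24 h, then treated with test compound (0.2, 1.0, 5 μM) for 24 h at 37 °C. Cells PBS-washed, fixed overnight in ice-cold 70% ethanol, washed again and stained with PI for 30 min at room temperature in the dark. DNA content analysed by flow cytometry to give the G2/M fraction against an untreated control.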

[4] = target: EGFR^L858R/T790M (Homo sapiens, UniProt P00533, L858R/T790M); experiment: EGFR kinase inhibition by ELISA, L858R/T790M; format: biochemical; details: EGFR^L858R/T790M versus EGFR^WT, kinase assay
[5] = system: H1975 cells; experiment: Apoptosis by flow cytometry, Annexin V/PI double staining; format: cell-based; details: H1975, 10 μM, 48 h; total apoptotic cells (Q2 + Q3)
Summary of the method: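 H1975 cells in log growth seeded at 3 × 10^5/well, held 24 h at 37 °C, 5% CO2, then exposed to test compound at several concentrations for 48 h. Cells harvested by trypsin, PBS-washed, stained with Annexin V-APC for 30 min and then PI for 3 min at room temperature in the dark, diluted in saline and read at once by flow cytometry. Total apoptotic fraction taken as Q2 + Q3.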

Sequence of EGFR^L858R/T790M (P00533 25-1210 T790M/L858R): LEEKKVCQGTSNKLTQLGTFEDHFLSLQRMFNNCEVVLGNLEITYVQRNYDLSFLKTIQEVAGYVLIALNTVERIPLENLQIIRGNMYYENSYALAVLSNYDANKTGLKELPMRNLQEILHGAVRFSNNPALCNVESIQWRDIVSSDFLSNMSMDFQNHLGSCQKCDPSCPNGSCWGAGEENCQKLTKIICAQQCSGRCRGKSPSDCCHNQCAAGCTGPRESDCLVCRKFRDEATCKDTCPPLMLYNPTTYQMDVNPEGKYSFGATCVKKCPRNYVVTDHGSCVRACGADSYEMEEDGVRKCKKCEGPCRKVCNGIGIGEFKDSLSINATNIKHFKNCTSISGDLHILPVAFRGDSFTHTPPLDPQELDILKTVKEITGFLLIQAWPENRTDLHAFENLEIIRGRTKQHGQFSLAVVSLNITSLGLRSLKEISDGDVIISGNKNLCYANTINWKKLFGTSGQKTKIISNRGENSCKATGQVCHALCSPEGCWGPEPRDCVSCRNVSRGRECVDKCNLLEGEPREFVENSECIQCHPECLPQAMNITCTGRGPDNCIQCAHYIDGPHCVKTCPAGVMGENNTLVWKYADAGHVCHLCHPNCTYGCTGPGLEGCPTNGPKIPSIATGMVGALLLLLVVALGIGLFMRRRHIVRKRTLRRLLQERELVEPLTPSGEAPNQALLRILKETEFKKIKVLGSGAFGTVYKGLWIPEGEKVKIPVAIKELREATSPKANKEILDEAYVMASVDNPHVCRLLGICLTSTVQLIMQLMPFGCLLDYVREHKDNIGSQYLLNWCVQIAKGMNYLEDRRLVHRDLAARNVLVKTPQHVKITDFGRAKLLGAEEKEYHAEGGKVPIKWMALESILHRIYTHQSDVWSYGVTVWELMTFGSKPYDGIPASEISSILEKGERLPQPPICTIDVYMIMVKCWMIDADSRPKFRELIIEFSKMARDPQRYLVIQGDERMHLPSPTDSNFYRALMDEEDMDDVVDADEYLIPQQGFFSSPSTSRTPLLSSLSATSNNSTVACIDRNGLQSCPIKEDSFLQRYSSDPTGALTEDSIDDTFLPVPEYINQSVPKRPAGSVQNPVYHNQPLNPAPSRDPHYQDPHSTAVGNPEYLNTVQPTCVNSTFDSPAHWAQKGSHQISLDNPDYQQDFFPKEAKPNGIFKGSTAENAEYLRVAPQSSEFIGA

| Structure (SMILES) | apoptosis induction, cell morphology [1] | wound healing [2] | percentage of G2/M-phase cells ([3]; H1975, 0.2 μM) | percentage of G2/M-phase cells ([3]; H1975, 1.0 μM) | percentage of G2/M-phase cells ([3]; H1975, 5 μM) | selectivity for EGFR^WT [4] | apoptosis rate [5] |
| --- | --- | --- | --- | --- | --- | --- | --- |
| C=C(Cl)C(=O)Nc1cc(Nc2nc(N3CCc4sccc4C3)c3sccc3n2)c(OC)cc1N(C)CCN(C)C [Compound B1, 2-chloro-N-(5-((4–(6,7-dihydrothieno[3,2-c]pyridin-5(4H)-yl)thieno[3,2-d]pyrimidin-2-yl)amino)-2-((2-(dimethylamino)ethyl)(methyl)amino)-4-methoxyphenyl)acrylamide] | induce apoptosis in A549 cells in a concentration-dependent manner | wound healing was slower in the treated group than that in the blank control group | 24.41% | 27.68% | 31.47% | more than 76 fold | 22.1% |
| C=C(Cl)C(=O)Nc1cc(Nc2nc(Nc3cnn(C)c3)c3sccc3n2)c(OC)cc1N(C)CCN(C)C [Compound B7, 2-chloro-N-(2-((2-(dimethylamino)ethyl)(methyl)amino)-4-methoxy-5-((4-((1-methyl-1H-pyrazol-4-yl)amino)thieno[3,2-d]pyrimidin-2-yl)amino)phenyl)acrylamide] | induce apoptosis in A549 cells in a concentration-dependent manner | wound healing was slower in the treated group than that in the blank control group |  |  |  | more than 16 fold |  |
